Results on 23 compounds are retold here after ChEMBL document CHEMBL1135300, “The mechanism of the irreversible inhibition of estrone sulfatase (ES) through the consideration of a range of methane- and amino-sulfonate-based compounds” (Bioorg Med Chem Lett, 2002).

Assay [1] addresses T1, Steryl-sulfatase (Homo sapiens, UniProt P08842).
T1 sequence (P08842 whole entry): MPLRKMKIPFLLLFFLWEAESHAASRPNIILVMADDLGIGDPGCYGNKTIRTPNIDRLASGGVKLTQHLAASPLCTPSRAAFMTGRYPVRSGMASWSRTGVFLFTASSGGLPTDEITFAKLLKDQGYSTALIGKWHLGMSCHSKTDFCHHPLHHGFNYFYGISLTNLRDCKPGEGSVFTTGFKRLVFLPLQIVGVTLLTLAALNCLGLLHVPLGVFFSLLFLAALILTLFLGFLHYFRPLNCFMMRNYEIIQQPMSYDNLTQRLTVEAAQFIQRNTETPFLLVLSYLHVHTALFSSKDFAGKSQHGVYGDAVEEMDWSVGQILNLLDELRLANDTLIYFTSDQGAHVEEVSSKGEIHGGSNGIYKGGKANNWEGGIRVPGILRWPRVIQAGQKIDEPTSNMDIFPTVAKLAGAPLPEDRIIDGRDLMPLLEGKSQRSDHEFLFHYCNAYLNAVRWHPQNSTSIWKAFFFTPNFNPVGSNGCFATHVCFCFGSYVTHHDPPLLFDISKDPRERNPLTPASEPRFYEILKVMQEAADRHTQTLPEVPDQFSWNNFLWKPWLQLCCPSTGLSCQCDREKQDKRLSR
Kind of assay: In vitro inhibition of estrone sulfatase. An outline of the steps:
(§1)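 ³H-estrone sulfate (750,000 dpm per tube) with inhibitors from ethanol stock, ethanol evaporated under nitrogen. Placental microsomes in 0.05 M Tris–HCl, pH 7.2, were prewarmed 5 min at 37 °C, then added; 1 mL total, incubated 20 min at 37 °C. Toluene quench, extraction, and scintillation counting of product. Triplicates; no-inhibitor controls; boiled-microsome blanks.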

The target of assay [2] is T2, Steryl-sulfatase (Homo sapiens) (UniProt P08842).
T2 sequence (whole entry): T1 sequence (P08842 whole entry)
In words: In vitro inhibition of estrone sulfatase at 1 mM. In a few lines: as §1

The target in assay [3] is T2, Steryl-sulfatase (Homo sapiens). In words: In vitro inhibition of estrone sulfatase at 10 mM. In a few lines: as §1

Compound `NS(=O)(=O)Oc1cccc(F)c1` showed an IC50 in assay [1] of 2089 uM l-1. Besides, the inhibition in assay [2] amounted to 79.6%.

As to `CCCCCCCCCOS(N)(=O)=O`, in assay [3], the inhibition was 0%.

In turn, `Cc1cccc(OS(N)(=O)=O)c1` displayed an IC50 in assay [1] of 2089 uM l-1. Besides, in assay [2], the inhibition stood at 39.5%.

Consider `NS(=O)(=O)Oc1ccc(Br)cc1`, for which the IC50 in assay [1] is 912 uM l-1. Besides, in assay [2], the inhibition amounted to 50.8%.

On to `NS(=O)(=O)Oc1ccc([N+](=O)[O-])cc1`, for which the IC50 in assay [1] is on record as 330 uM l-1. In assay [2], this compound gave an inhibition of 82.5%.

For `NS(=O)(=O)Oc1ccc(F)cc1`, the IC50 in assay [1] is listed as 537 uM l-1. The compound also gave an inhibition in assay [2] of 37%.

In assay [1], `NS(=O)(=O)Oc1cccc(Cl)c1` gave an IC50 of 537 uM l-1. This compound had an inhibition in assay [2] of 62%.

For `NS(=O)(=O)OCC(Cl)Cl`, the inhibition in assay [2] was 30%.

Consider `NS(=O)(=O)Oc1ccccc1` [PHENYLSULFAMATE], for which the IC50 in assay [1] is > 10000 uM l-1. Also, the inhibition in assay [2] came to 29.7%.

In turn, `N#Cc1ccc(OS(N)(=O)=O)cc1` registered an IC50 in assay [1] of 300 uM l-1. In assay [2], the inhibition amounted to 74.4%.

In turn, `NS(=O)(=O)OCC(Cl)(Cl)Cl` gave an IC50 in assay [1] of 750 uM l-1. The inhibition in assay [2] is 60%.

In turn, `NS(=O)(=O)Oc1cccc([N+](=O)[O-])c1` gave an IC50 in assay [1] of 120 uM l-1. The inhibition in assay [2] was 90.4%.

In assay [2], `NS(=O)(=O)OCCCl` displayed an inhibition of 15%.

In assay [1], `NS(=O)(=O)Oc1ccc(I)cc1` came in with an IC50 of 560 uM l-1. For the same compound, the inhibition in assay [2] came to 66%.

`CCCCCCCCCOS(C)(=O)=O` returned an inhibition in assay [2] of 28%.

As for `CCCCCCCCOS(N)(=O)=O`, the inhibition in assay [3] came to 0%.

In turn, `NS(=O)(=O)Oc1cccc(I)c1` returned an IC50 in assay [1] of 120 uM l-1. For the same compound, the inhibition in assay [2] came to 89.4%.

Turning to `NS(=O)(=O)Oc1cccc(Br)c1`, the IC50 in assay [1] is 257 uM l-1. In addition, the inhibition in assay [2] turned out to be 75.1%.

The compound `CCCCCCCCCCCCOS(C)(=O)=O` gave an inhibition in assay [2] of 17%.

`N#Cc1cccc(OS(N)(=O)=O)c1` displayed an IC50 in assay [1] of 191 uM l-1. Moreover, the inhibition in assay [2] came out at 84.3%.

`NS(=O)(=O)Oc1ccc(Cl)cc1` returned an IC50 in assay [1] of 1585 uM l-1. For the same compound, the inhibition in assay [2] worked out at 37.6%.

Consider `Cc1ccc(OS(N)(=O)=O)cc1`, for which, in assay [1], the IC50 is on record as > 10000 uM l-1. This compound showed an inhibition in assay [2] of 27.4%.

`CCCCCCCOS(N)(=O)=O` yielded an inhibition in assay [3] of 0%.

The inhibition is the drop in the measured response relative to a control, in per cent. High values mean a strong effect, low ones a weak effect.
